We go through six molecules from article PMC3600088 (Journal of medicinal chemistry, 2013).

Entries after “also recorded” stand apart in the source; their conditions may differ. Like-named read-outs stand apart in the source and are kept apart here.

One data set concerns the target T1, CMG2 (Homo sapiens, UniProt P58335, C175A/R40C).
T1 sequence (P58335 40-217 R40C/C175A): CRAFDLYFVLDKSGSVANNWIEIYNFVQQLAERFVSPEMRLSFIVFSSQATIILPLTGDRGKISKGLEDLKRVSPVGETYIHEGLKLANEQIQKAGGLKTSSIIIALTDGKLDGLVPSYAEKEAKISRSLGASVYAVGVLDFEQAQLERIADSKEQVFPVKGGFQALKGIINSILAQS
Description: CMG2-Protective antigen. The following applies: for inhibitory activity in CMG2 FRET assay: concentrations up to 300 μM. Format: binding.

For another data set, the target named is H+, K+, ATPase. The note with it: cited from earlier work.
Data set [1] has as its system angiogenesis. The note with it: cited from earlier work.
The next data set concerns bFGF-driven angiogenesis. Description: Mouse corneal micropocket assay. Format: in vivo, C57BL/6J mice. The note with it: mice. In short, it runs like this: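 Pellets with 80 ng bFGF were implanted in C57BL/6J corneas, five mice per group. Test compound was given daily by oral gavage at 20 mg/kg in 5% ethanol, or IP at 10 mg/kg/day in 2.5% DMSO, 5% Cremophor EL, 5% Tween-80, 7.5% N-methyl-2-pyrrolidone, 0.9% NaCl. Controls received vehicle. Dosing began at implantation, and vascular area was measured by slit lamp on postoperative day 5 (~10 eyes/group, t-test).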

For data set [2] the following is noted: IP and orally at doses up to 30 mg/kg/day; cited from earlier work.
In data set [3] the test system is human dermal microvascular endothelial cells (HMVEC-d). Description: Endothelial cell migration assay. In kind it is cell-based. The following applies: ex vivo endothelial cell migration assay. In short, it runs like this: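 HMVEC-d kept in EGM-2 and used before passage 7, resuspended in EBM with 0.1% BSA. 20,000 cells were placed on fibronectin-coated 8.0 μm-pore polycarbonate transwell inserts over full-serum (5%) medium with or without test compound, and left to migrate 4 h. Top-side cells were removed, membranes fixed and Diff-Quick stained, and 4 10X fields counted. Counts were normalized to no-treatment control, with IC50 from a binding-isotherm fit. Two experiments, n=3 each.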

The subject of a further data set is HMVEC-d cells. Description: Endothelial cell proliferation assay. Format: cell-based, human. The note with it: at doses that inhibited migration, 24 and 72 hours.
For data set [4] the following is noted: cited from earlier work.
The next data set concerns DNA polymerases. The note with it: certain DNA polymerases; cited from earlier work.
Another data set has as its system Caco-2 monolayers. The following applies: cited from earlier work.
The conditions of data set [5]: cited from earlier work. This is another data set of the same source.
Data set [6] deals with angiogenesis. The note with it: therapeutic concentrations; cited from earlier work.

For the molecule `COC(=O)c1cc(O)c(O)c(O)c1` [Methyl Gallate], the “inhibitory activity in CMG2 FRET assay” value on CMG2 is on record as “None of these compounds exhibited any inhibitory activity”.
Take `O=C(OC[C@H]1O[C@@H](OC(=O)c2cc(O)c(O)c(O)c2)[C@H](OC(=O)c2cc(O)c(O)c(O)c2)[C@@H](OC(=O)c2cc(O)c(O)c(O)c2)[C@@H]1OC(=O)c1cc(O)c(O)c(O)c1)c1cc(O)c(O)c(O)c1` [PGG, 1,2,3,4,6-penta-O-galloyl-β-D-glucopyranose]: the “IC50 (in words)” value is “submicromolar” on H+, K+, ATPase; “submicromolar” at CMG2 (in vitro FRET binding assay); “submicromolar” in the data set on DNA polymerases. For the same molecule, the “dose at which antiangiogenic activity has been evoked” value in the data set with angiogenesis [1] is listed as 4 mg/kg. In addition, on CMG2 (fractions of the "tannic acid" sample), the “activity of HPLC fractions in the FRET assay” value is “active”. Besides, the “inhibition of bFGF-driven angiogenesis” value in the data set with bFGF-driven angiogenesis (10 mg/kg IP, 80 ng bFGF pellet) is “significantly inhibited”. Moreover, the “inhibition of bFGF-driven angiogenesis (vessel area)” value in the data set on bFGF-driven angiogenesis (20 mg/kg/day by oral gavage, 80 ng bFGF pellet, day 5) is given as “significantly inhibited; also recorded: statistically significant”. Also, in the data set with bFGF-driven angiogenesis (10 mg/kg IP or 20 mg/kg/day oral), the “signs of toxicity (weight loss, hunched posture, behavioral abnormalities)” value is recorded as “no obvious signs of toxicity”. Besides, the ill effects result in [2] is “without ill effects”. The “IC50 of endothelial cell migration (in words)” value in data set [3] is “submicromolar”. Moreover, the “cytotoxic or cytostatic effects” value with HMVEC-d cells was “no cytotoxic or cytostatic effects”. In addition, the plasma concentrations entry in data set [4] (intraperitoneal administration) was “single-digit micromolar”; in data set [4] (oral administration) it was “submicromolar”. In [4] (oral dose of 80 mg/kg, experimental animals), the circulating concentrations is under 1 µM. Moreover, the nature of transport entry in the data set with Caco-2 monolayers is listed as “saturable”.
As to `CCCOC(=O)c1cc(O)c(O)c(O)c1` [Propyl Gallate], the “inhibitory activity in CMG2 FRET assay” value on CMG2 is reported as “None of these compounds exhibited any inhibitory activity”.
With `O=C(OC[C@H]1O[C@@H](OC(=O)c2cc(O)c(O)c(OC(=O)c3cc(O)c(O)c(O)c3)c2)[C@H](OC(=O)c2cc(O)c(O)c(OC(=O)c3cc(O)c(O)c(O)c3)c2)[C@@H](OC(=O)c2cc(O)c(O)c(OC(=O)c3cc(O)c(O)c(O)c3)c2)[C@@H]1OC(=O)c1cc(O)c(O)c(OC(=O)c2cc(O)c(O)c(O)c2)c1)c1cc(O)c(O)c(OC(=O)c2cc(O)c(O)c(O)c2)c1` [Tannic acid], the “toxicity upon administration in mice” value in data set [5] is listed as “toxic effects”.
Turning to `COc1ccc2[nH]c([S+]([O-])Cc3ncc(C)c(OC)c3C)nc2c1` (centres unmarked) [omeprazole], the inhibition of angiogenesis result in the data set on angiogenesis [6] is “fails to inhibit angiogenesis”.
In general, IC50 refers to the concentration needed to halve the response being measured. On CMG2, Protocatechillic acid registered an IC50 of over 300 µM.
